Experimental data reported in the M2OR odorant receptor database.

Legend:
Settings in all cases: stereoisomer not certain
UniProt Q8VGC6 = molecular target: T1, UniProt Q8VGC6
T1 sequence (whole entry): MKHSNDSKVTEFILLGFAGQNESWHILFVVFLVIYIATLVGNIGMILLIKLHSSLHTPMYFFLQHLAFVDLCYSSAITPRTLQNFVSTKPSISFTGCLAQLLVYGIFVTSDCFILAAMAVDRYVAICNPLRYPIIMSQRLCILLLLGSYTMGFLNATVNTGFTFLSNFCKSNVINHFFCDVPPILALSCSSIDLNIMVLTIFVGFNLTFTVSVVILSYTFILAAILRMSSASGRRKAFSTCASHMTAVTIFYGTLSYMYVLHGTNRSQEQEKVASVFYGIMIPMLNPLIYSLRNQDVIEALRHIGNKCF
Summary of the method: (§1)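 Assay methods differ from source to source, frequently being transient luciferase assays in mammalian cell lines. For each receptor–molecule pair, the label responsive (active) applies when the original authors judged the measured signal statistically different from baseline, and non-responsive (inactive) applies otherwise.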

UniProt Q8VGD7 = molecular target: T2, UniProt Q8VGD7
T2 sequence (whole entry): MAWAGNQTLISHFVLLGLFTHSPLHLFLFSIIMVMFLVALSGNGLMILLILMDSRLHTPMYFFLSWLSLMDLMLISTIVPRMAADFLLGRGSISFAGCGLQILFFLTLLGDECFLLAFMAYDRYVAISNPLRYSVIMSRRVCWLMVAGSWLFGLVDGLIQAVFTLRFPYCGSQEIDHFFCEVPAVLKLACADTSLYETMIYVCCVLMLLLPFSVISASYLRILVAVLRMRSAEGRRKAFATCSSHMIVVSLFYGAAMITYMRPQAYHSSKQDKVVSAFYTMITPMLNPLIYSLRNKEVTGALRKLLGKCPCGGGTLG
Summary of the method: as §1

UniProt Q8VGH1 = molecular target: T3, UniProt Q8VGH1
T3 sequence (whole entry): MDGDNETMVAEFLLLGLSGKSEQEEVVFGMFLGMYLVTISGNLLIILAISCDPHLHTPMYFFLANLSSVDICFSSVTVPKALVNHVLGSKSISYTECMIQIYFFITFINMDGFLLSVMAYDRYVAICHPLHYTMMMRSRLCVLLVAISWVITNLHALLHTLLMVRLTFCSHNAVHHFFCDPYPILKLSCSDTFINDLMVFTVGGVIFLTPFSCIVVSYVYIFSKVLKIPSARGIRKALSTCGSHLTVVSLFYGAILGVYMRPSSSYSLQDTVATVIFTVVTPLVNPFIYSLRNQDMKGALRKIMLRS
Summary of the method: as §1

UniProt Q8VGJ1 = molecular target: T4, UniProt Q8VGJ1
T4 sequence (whole entry): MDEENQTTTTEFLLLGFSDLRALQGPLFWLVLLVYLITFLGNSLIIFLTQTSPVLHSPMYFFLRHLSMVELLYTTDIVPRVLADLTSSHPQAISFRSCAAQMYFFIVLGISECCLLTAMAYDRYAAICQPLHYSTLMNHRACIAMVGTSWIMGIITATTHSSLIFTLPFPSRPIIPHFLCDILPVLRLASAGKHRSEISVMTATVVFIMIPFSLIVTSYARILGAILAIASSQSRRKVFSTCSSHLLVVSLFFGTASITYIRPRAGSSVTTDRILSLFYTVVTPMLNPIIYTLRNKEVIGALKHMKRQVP
Summary of the method: as §1

UniProt Q8VGJ5 = molecular target: T5, UniProt Q8VGJ5
T5 sequence (whole entry): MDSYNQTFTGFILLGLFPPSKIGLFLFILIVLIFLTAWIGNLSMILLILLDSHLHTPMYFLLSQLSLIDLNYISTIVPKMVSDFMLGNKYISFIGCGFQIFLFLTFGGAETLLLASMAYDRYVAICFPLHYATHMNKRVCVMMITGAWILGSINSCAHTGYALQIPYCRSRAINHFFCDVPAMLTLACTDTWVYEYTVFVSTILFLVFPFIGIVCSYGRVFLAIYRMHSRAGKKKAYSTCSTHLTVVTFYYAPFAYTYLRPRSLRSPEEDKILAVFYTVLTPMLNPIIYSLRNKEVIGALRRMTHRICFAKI
Summary of the method: as §1

UniProt Q8VGL0 = molecular target: T6, UniProt Q8VGL0
T6 sequence (whole entry): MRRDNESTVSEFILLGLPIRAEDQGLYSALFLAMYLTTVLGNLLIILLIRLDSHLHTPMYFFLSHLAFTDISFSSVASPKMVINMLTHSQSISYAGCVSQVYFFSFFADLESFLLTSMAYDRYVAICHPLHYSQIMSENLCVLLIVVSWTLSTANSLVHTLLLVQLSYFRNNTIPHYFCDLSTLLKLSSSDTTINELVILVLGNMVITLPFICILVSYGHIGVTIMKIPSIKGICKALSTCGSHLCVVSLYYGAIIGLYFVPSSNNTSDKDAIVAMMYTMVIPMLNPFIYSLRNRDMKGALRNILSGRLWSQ
Summary of the method: as §1

UniProt Q8VGL7 = molecular target: T7, UniProt Q8VGL7
T7 sequence (whole entry): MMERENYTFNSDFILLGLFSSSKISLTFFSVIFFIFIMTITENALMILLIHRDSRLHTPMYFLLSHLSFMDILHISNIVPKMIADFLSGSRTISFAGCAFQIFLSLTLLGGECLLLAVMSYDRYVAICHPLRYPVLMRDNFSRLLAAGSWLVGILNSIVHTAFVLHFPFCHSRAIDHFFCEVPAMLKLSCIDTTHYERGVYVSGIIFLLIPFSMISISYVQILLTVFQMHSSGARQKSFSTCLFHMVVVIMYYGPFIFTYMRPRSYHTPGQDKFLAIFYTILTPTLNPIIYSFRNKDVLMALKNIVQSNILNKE
Summary of the method: as §1

UniProt Q8VGM2 = molecular target: T8, UniProt Q8VGM2
T8 sequence (whole entry): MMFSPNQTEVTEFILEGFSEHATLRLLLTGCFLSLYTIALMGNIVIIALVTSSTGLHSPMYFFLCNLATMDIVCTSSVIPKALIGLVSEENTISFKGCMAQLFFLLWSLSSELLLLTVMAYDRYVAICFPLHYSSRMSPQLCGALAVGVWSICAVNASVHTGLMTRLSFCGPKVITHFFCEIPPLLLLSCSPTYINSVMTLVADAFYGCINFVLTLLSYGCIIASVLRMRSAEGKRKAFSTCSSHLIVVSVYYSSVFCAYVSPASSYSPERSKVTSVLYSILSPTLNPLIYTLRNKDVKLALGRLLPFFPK
Summary of the method: as §1

UniProt Q8VGP6 = molecular target: T9, UniProt Q8VGP6
T9 sequence (whole entry): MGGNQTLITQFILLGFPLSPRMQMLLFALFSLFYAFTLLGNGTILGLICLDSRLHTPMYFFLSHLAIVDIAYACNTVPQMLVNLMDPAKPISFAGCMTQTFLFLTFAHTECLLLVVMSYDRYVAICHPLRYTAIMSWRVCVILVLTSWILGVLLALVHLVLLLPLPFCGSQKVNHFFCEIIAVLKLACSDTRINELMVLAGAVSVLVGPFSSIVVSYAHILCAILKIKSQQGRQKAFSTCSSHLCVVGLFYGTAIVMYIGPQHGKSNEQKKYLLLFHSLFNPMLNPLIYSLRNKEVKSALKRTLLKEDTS
Summary of the method: as §1

UniProt Q8VGQ3 = molecular target: T10, UniProt Q8VGQ3
T10 sequence (whole entry): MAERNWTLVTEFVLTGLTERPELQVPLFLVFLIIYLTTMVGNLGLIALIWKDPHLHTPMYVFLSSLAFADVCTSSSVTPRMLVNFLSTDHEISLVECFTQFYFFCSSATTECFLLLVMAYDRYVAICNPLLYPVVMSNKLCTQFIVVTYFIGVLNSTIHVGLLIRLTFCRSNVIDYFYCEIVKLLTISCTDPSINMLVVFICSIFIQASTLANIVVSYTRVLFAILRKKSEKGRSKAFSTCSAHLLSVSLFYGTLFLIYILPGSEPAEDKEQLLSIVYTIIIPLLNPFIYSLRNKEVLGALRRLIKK
Summary of the method: as §1

UniProt Q8VGT4 = molecular target: T11, UniProt Q8VGT4
T11 sequence (whole entry): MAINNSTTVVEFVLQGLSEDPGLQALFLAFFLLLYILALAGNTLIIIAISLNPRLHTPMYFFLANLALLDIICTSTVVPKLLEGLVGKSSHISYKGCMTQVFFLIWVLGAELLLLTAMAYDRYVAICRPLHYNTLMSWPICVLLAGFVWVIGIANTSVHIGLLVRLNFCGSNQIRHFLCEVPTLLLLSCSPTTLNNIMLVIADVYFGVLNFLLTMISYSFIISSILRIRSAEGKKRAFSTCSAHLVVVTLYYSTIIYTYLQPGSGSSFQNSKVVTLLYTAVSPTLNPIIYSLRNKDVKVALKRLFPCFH
Summary of the method: as §1

UniProt Q8VGV1 = molecular target: T12, UniProt Q8VGV1
T12 sequence (whole entry): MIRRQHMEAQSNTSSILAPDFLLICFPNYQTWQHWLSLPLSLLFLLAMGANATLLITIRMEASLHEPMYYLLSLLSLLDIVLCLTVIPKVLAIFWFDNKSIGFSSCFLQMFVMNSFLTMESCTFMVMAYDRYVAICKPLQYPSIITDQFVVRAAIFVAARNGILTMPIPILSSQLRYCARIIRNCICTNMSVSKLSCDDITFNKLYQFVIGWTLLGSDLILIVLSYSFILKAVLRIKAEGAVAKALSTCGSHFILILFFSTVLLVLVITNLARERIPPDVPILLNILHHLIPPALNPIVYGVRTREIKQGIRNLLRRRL
Summary of the method: as §1

UniProt Q8VGX5 = molecular target: T13, UniProt Q8VGX5
T13 sequence (whole entry): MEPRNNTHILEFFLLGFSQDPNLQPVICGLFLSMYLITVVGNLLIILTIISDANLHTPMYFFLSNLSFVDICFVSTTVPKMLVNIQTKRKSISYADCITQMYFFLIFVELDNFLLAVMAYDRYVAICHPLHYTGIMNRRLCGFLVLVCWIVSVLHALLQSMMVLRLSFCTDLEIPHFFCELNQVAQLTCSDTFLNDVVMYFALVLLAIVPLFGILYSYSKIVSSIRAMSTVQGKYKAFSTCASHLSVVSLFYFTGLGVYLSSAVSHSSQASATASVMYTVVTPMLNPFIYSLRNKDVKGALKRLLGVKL
Summary of the method: as §1

UniProt Q8VGW5 = molecular target: T14, UniProt Q8VGW5
T14 sequence (whole entry): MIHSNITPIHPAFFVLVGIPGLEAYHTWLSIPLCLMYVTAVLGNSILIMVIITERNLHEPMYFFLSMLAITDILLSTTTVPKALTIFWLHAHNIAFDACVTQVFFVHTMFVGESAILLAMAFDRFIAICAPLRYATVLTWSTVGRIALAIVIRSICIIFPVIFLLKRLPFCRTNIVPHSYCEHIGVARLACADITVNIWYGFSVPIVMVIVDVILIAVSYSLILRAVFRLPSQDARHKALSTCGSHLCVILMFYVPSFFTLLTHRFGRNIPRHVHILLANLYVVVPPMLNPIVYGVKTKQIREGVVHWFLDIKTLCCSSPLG
Summary of the method: as §1

Measured: odorant receptor agonist call

CCCCCO
not listed: UniProt Q8VGW5
inactive: all other assays above

CCCCCCC(=O)[O-].[H+]
inactive: all assays above
